Test results taken from ChEMBL document CHEMBL5303300, “EUbOPEN Chemogenomics Library - Multiplex” (2023).
Where “and” joins values, the source holds several entries; their conditions need not be identical. Identical values can stand only once.

Legend:
Format in all cases: toxicity, cell-based
Fibroblast = assay: Multiplex assay against human fibroblast; details: number of replicates 2
In short: (§1)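 At seeding, live cells were stained with Hoechst33342, BioTracker Green Microtubule Cytoskeleton Dye, MitoTracker Red and Annexin V Alexa Fluor 680. After compound addition they were imaged on a CQ1 microscope at 37°C and 5% CO2, and CellPathfinder machine-learning gating sorted them into Hoechst high-intensity objects or normal cells, with normal cells further split into healthy, pyknosed or fragmented nuclei and pyknosed cells into mitotic or apoptotic. Tubulin, mitochondrial-mass and membrane-permeability phenotypes are given as per cents of cells with healthy nuclei.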

HEK-293T = assay: Multiplex assay against HEK293T; details: human, number of replicates 2; in short: as §1
U2OS = assay: Multiplex assay against U2OS; details: human, number of replicates 2; in short: as §1
[1] = 12 h, 1 µM, compound concentration 1 uM
[2] = 12 h, 10 µM, compound concentration 10 uM
[3] = 24 h, 1 µM, compound concentration 1 uM
[4] = 24 h, 10 µM, compound concentration 10 uM
[5] = 48 h, 1 µM, compound concentration 1 uM
[6] = 48 h, 10 µM, compound concentration 10 uM

CC1(C)C(=O)N([C@H]2CCc3c(O)cccc32)c2nc(Nc3cccc(CN4CCCC4)c3)ncc21
Population Apoptotic (%) (Fibroblast; [1]): 38% and 68%
Population Fragmented Nuclei (%) (Fibroblast; [1]): 14% and 18%
Population Healthy Nuclei (%) (Fibroblast; [1]): 75% and 64%
Population Hoechst High Intensity Objects (%) (Fibroblast; [1]): 0%
Population Membrane Permeable-Phenotype (%) (Fibroblast; [1]): 5%
Population Mitochondria Different-Phenotype (%) (Fibroblast; [1]): 0% and 4%
Population Mitotic Cells (%) (Fibroblast; [1]): 61% and 31%
Population Normal (%) (Fibroblast; [1]): 100%
Population Pyknosed Nuclei (%) (Fibroblast; [1]): 9% and 17%
Population Tubulin-Different-Phenotype (%) (Fibroblast; [1]): 22% and 16%
Total Cell Count (Fibroblast; [1]): 136 and 183
Population Apoptotic (%) (Fibroblast; [2]): 77% and 80%
Population Fragmented Nuclei (%) (Fibroblast; [2]): 22% and 20%
Population Healthy Nuclei (%) (Fibroblast; [2]): 43% and 42%
Population Hoechst High Intensity Objects (%) (Fibroblast; [2]): 1%
Population Membrane Permeable-Phenotype (%) (Fibroblast; [2]): 9% and 4%
Population Mitochondria Different-Phenotype (%) (Fibroblast; [2]): 16% and 12%
Population Mitotic Cells (%) (Fibroblast; [2]): 22% and 20%
Population Normal (%) (Fibroblast; [2]): 98%
Population Pyknosed Nuclei (%) (Fibroblast; [2]): 33% and 37%
Population Tubulin-Different-Phenotype (%) (Fibroblast; [2]): 67% and 54%
Total Cell Count (Fibroblast; [2]): 150 and 191
Population Apoptotic (%) (Fibroblast; [3]): 62% and 70%
Population Fragmented Nuclei (%) (Fibroblast; [3]): 18% and 20%
Population Healthy Nuclei (%) (Fibroblast; [3]): 67% and 64%
Population Hoechst High Intensity Objects (%) (Fibroblast; [3]): 0%
Population Membrane Permeable-Phenotype (%) (Fibroblast; [3]): 5% and 2%
Population Mitochondria Different-Phenotype (%) (Fibroblast; [3]): 2% and 8%
Population Mitotic Cells (%) (Fibroblast; [3]): 37% and 29%
Population Normal (%) (Fibroblast; [3]): 99%
Population Pyknosed Nuclei (%) (Fibroblast; [3]): 13% and 15%
Population Tubulin-Different-Phenotype (%) (Fibroblast; [3]): 22% and 24%
Total Cell Count (Fibroblast; [3]): 118 and 154
Population Apoptotic (%) (Fibroblast; [4]): 95% and 93%
Population Fragmented Nuclei (%) (Fibroblast; [4]): 25% and 22%
Population Healthy Nuclei (%) (Fibroblast; [4]): 16%
Population Hoechst High Intensity Objects (%) (Fibroblast; [4]): 0% and 1%
Population Membrane Permeable-Phenotype (%) (Fibroblast; [4]): 7% and 8%
Population Mitochondria Different-Phenotype (%) (Fibroblast; [4]): 21% and 33%
Population Mitotic Cells (%) (Fibroblast; [4]): 4% and 6%
Population Normal (%) (Fibroblast; [4]): 99% and 98%
Population Pyknosed Nuclei (%) (Fibroblast; [4]): 58% and 61%
Population Tubulin-Different-Phenotype (%) (Fibroblast; [4]): 46% and 79%
Total Cell Count (Fibroblast; [4]): 176 and 153
Population Apoptotic (%) (Fibroblast; [5]): 69% and 79%
Population Fragmented Nuclei (%) (Fibroblast; [5]): 13% and 14%
Population Healthy Nuclei (%) (Fibroblast; [5]): 61% and 52%
Population Hoechst High Intensity Objects (%) (Fibroblast; [5]): 0%
Population Membrane Permeable-Phenotype (%) (Fibroblast; [5]): 18% and 15%
Population Mitochondria Different-Phenotype (%) (Fibroblast; [5]): 4% and 0%
Population Mitotic Cells (%) (Fibroblast; [5]): 30% and 20%
Population Normal (%) (Fibroblast; [5]): 100% and 99%
Population Pyknosed Nuclei (%) (Fibroblast; [5]): 24% and 32%
Population Tubulin-Different-Phenotype (%) (Fibroblast; [5]): 32% and 20%
Total Cell Count (Fibroblast; [5]): 105 and 132
Population Apoptotic (%) (Fibroblast; [6]): 97% and 95%
Population Fragmented Nuclei (%) (Fibroblast; [6]): 15% and 19%
Population Healthy Nuclei (%) (Fibroblast; [6]): 17%
Population Hoechst High Intensity Objects (%) (Fibroblast; [6]): 2%
Population Membrane Permeable-Phenotype (%) (Fibroblast; [6]): 14% and 20%
Population Mitochondria Different-Phenotype (%) (Fibroblast; [6]): 28% and 40%
Population Mitotic Cells (%) (Fibroblast; [6]): 2% and 4%
Population Normal (%) (Fibroblast; [6]): 97%
Population Pyknosed Nuclei (%) (Fibroblast; [6]): 67% and 62%
Population Tubulin-Different-Phenotype (%) (Fibroblast; [6]): 61% and 64%
Total Cell Count (Fibroblast; [6]): 126 and 145
Population Apoptotic (%) (HEK-293T; [1]): 51% and 69%
Population Fragmented Nuclei (%) (HEK-293T; [1]): 1% and 2%
Population Healthy Nuclei (%) (HEK-293T; [1]): 83% and 87%
Population Hoechst High Intensity Objects (%) (HEK-293T; [1]): 19% and 21%
Population Membrane Permeable-Phenotype (%) (HEK-293T; [1]): 1%
Population Mitochondria Different-Phenotype (%) (HEK-293T; [1]): 70% and 76%
Population Mitotic Cells (%) (HEK-293T; [1]): 48% and 30%
Population Normal (%) (HEK-293T; [1]): 80% and 78%
Population Pyknosed Nuclei (%) (HEK-293T; [1]): 14% and 10%
Population Tubulin-Different-Phenotype (%) (HEK-293T; [1]): 89% and 94%
Total Cell Count (HEK-293T; [1]): 252 and 277
Population Apoptotic (%) (HEK-293T; [2]): 80% and 74%
Population Fragmented Nuclei (%) (HEK-293T; [2]): 1% and 2%
Population Healthy Nuclei (%) (HEK-293T; [2]): 80% and 77%
Population Hoechst High Intensity Objects (%) (HEK-293T; [2]): 18% and 19%
Population Membrane Permeable-Phenotype (%) (HEK-293T; [2]): 2% and 0%
Population Mitochondria Different-Phenotype (%) (HEK-293T; [2]): 93% and 97%
Population Mitotic Cells (%) (HEK-293T; [2]): 19% and 25%
Population Normal (%) (HEK-293T; [2]): 81% and 80%
Population Pyknosed Nuclei (%) (HEK-293T; [2]): 17% and 20%
Population Tubulin-Different-Phenotype (%) (HEK-293T; [2]): 96% and 97%
Total Cell Count (HEK-293T; [2]): 216 and 218
Population Apoptotic (%) (HEK-293T; [3]): 88% and 33%
Population Fragmented Nuclei (%) (HEK-293T; [3]): 4% and 3%
Population Healthy Nuclei (%) (HEK-293T; [3]): 88% and 86%
Population Hoechst High Intensity Objects (%) (HEK-293T; [3]): 17% and 25%
Population Membrane Permeable-Phenotype (%) (HEK-293T; [3]): 2% and 3%
Population Mitochondria Different-Phenotype (%) (HEK-293T; [3]): 60% and 63%
Population Normal (%) (HEK-293T; [3]): 82% and 74%
Population Pyknosed Nuclei (%) (HEK-293T; [3]): 7% and 9%
Population Tubulin-Different-Phenotype (%) (HEK-293T; [3]): 92% and 89%
Total Cell Count (HEK-293T; [3]): 296 and 243
Population Apoptotic (%) (HEK-293T; [4]): 90% and 88%
Population Fragmented Nuclei (%) (HEK-293T; [4]): 4% and 3%
Population Healthy Nuclei (%) (HEK-293T; [4]): 77% and 75%
Population Hoechst High Intensity Objects (%) (HEK-293T; [4]): 21%
Population Membrane Permeable-Phenotype (%) (HEK-293T; [4]): 3% and 1%
Population Mitochondria Different-Phenotype (%) (HEK-293T; [4]): 94% and 96%
Population Mitotic Cells (%) (HEK-293T; [4]): 9% and 11%
Population Normal (%) (HEK-293T; [4]): 78%
Population Pyknosed Nuclei (%) (HEK-293T; [4]): 18% and 21%
Population Tubulin-Different-Phenotype (%) (HEK-293T; [4]): 96% and 94%
Total Cell Count (HEK-293T; [4]): 220 and 205
Population Apoptotic (%) (HEK-293T; [5]): 61% and 45%
Population Fragmented Nuclei (%) (HEK-293T; [5]): 7% and 6%
Population Healthy Nuclei (%) (HEK-293T; [5]): 87% and 89%
Population Hoechst High Intensity Objects (%) (HEK-293T; [5]): 20% and 17%
Population Membrane Permeable-Phenotype (%) (HEK-293T; [5]): 2% and 0%
Population Mitochondria Different-Phenotype (%) (HEK-293T; [5]): 26% and 29%
Population Mitotic Cells (%) (HEK-293T; [5]): 38% and 54%
Population Normal (%) (HEK-293T; [5]): 79% and 82%
Population Pyknosed Nuclei (%) (HEK-293T; [5]): 4%
Population Tubulin-Different-Phenotype (%) (HEK-293T; [5]): 84% and 87%
Total Cell Count (HEK-293T; [5]): 362 and 302
Population Apoptotic (%) (HEK-293T; [6]): 88% and 89%
Population Fragmented Nuclei (%) (HEK-293T; [6]): 3% and 1%
Population Healthy Nuclei (%) (HEK-293T; [6]): 71% and 74%
Population Hoechst High Intensity Objects (%) (HEK-293T; [6]): 22% and 24%
Population Membrane Permeable-Phenotype (%) (HEK-293T; [6]): 0%
Population Mitochondria Different-Phenotype (%) (HEK-293T; [6]): 94%
Population Mitotic Cells (%) (HEK-293T; [6]): 11% and 10%
Population Normal (%) (HEK-293T; [6]): 77% and 75%
Population Pyknosed Nuclei (%) (HEK-293T; [6]): 24%
Population Tubulin-Different-Phenotype (%) (HEK-293T; [6]): 98% and 97%
Total Cell Count (HEK-293T; [6]): 227 and 202
Population Apoptotic (%) (U2OS; [1]): 50% and 79%
Population Healthy Nuclei (%) (U2OS; [1]): 25% and 70%
Population Hoechst High Intensity Objects (%) (U2OS; [1]): 0%
Population Membrane Permeable-Phenotype (%) (U2OS; [1]): 0% and 6%
Population Mitochondria Different-Phenotype (%) (U2OS; [1]): 0% and 17%
Population Mitotic Cells (%) (U2OS; [1]): 50% and 20%
Population Normal (%) (U2OS; [1]): 100%
Population Pyknosed Nuclei (%) (U2OS; [1]): 22%
Population Tubulin-Different-Phenotype (%) (U2OS; [1]): 55% and 51%
Population Apoptotic (%) (U2OS; [2]): 90% and 88%
Population Healthy Nuclei (%) (U2OS; [2]): 28% and 42%
Population Hoechst High Intensity Objects (%) (U2OS; [2]): 0% and 2%
Population Membrane Permeable-Phenotype (%) (U2OS; [2]): 62% and 26%
Population Mitochondria Different-Phenotype (%) (U2OS; [2]): 50% and 59%
Population Mitotic Cells (%) (U2OS; [2]): 9% and 11%
Population Normal (%) (U2OS; [2]): 100% and 97%
Population Pyknosed Nuclei (%) (U2OS; [2]): 39% and 49%
Population Tubulin-Different-Phenotype (%) (U2OS; [2]): 62% and 73%
Population Apoptotic (%) (U2OS; [3]): 80% and 81%
Population Healthy Nuclei (%) (U2OS; [3]): 25% and 59%
Population Hoechst High Intensity Objects (%) (U2OS; [3]): 0%
Population Membrane Permeable-Phenotype (%) (U2OS; [3]): 0% and 6%
Population Mitochondria Different-Phenotype (%) (U2OS; [3]): 0% and 16%
Population Mitotic Cells (%) (U2OS; [3]): 20% and 18%
Population Normal (%) (U2OS; [3]): 100%
Population Pyknosed Nuclei (%) (U2OS; [3]): 31% and 29%
Population Tubulin-Different-Phenotype (%) (U2OS; [3]): 62% and 42%
Population Apoptotic (%) (U2OS; [4]): 90% and 92%
Population Healthy Nuclei (%) (U2OS; [4]): 31% and 20%
Population Hoechst High Intensity Objects (%) (U2OS; [4]): 0% and 2%
Population Membrane Permeable-Phenotype (%) (U2OS; [4]): 44% and 36%
Population Mitochondria Different-Phenotype (%) (U2OS; [4]): 66% and 72%
Population Mitotic Cells (%) (U2OS; [4]): 9% and 8%
Population Normal (%) (U2OS; [4]): 100% and 97%
Population Pyknosed Nuclei (%) (U2OS; [4]): 37% and 71%
Population Tubulin-Different-Phenotype (%) (U2OS; [4]): 55% and 83%
Population Apoptotic (%) (U2OS; [5]): 91% and 94%
Population Hoechst High Intensity Objects (%) (U2OS; [5]): 3% and 1%
Population Membrane Permeable-Phenotype (%) (U2OS; [5]): 50% and 21%
Population Mitochondria Different-Phenotype (%) (U2OS; [5]): 0% and 22%
Population Mitotic Cells (%) (U2OS; [5]): 8% and 5%
Population Normal (%) (U2OS; [5]): 96% and 98%
Population Pyknosed Nuclei (%) (U2OS; [5]): 37% and 47%
Population Tubulin-Different-Phenotype (%) (U2OS; [5]): 50% and 51%
Population Apoptotic (%) (U2OS; [6]): 97% and 81%
Population Healthy Nuclei (%) (U2OS; [6]): 12% and 15%
Population Hoechst High Intensity Objects (%) (U2OS; [6]): 1% and 2%
Population Membrane Permeable-Phenotype (%) (U2OS; [6]): 77% and 50%
Population Mitochondria Different-Phenotype (%) (U2OS; [6]): 77% and 50%
Population Normal (%) (U2OS; [6]): 98% and 97%
Population Pyknosed Nuclei (%) (U2OS; [6]): 81% and 28%
Population Tubulin-Different-Phenotype (%) (U2OS; [6]): 81% and 83%
